Values after ≈ are worked out from the molar mass of the structure shown.
Columns and labels:
Adenosine receptor A2a [1] = molecular target: T1, Adenosine receptor A2a (Rattus norvegicus, UniProt P30543); assay: Binding affinity to the adenosine A2A receptor by displacement of [3H]CGS-21680 in rat brain striatal membrane; type: cell membranes
Adenosine receptor A1 [2] = molecular target: T2, Adenosine receptor A1 (Rattus norvegicus, UniProt P25099); type: cell membranes, Brain
T2 sequence (P25099 whole entry): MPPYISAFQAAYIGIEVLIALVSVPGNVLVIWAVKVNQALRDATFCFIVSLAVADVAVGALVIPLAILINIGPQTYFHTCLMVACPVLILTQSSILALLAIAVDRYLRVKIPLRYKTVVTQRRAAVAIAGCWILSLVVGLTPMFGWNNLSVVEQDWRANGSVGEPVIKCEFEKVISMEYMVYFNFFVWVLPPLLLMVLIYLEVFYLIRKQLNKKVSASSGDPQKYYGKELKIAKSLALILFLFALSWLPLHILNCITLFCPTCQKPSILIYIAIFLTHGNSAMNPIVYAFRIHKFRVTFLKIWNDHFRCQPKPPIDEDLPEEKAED

Adenosine receptor A1 [3] = molecular target: T2, Adenosine receptor A1; assay: (§1) Inhibition against Adenosine A1 receptor of rat fat cell membranes (functional antagonist activity)
Method in brief: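 Adenylate cyclase assay in rat fat cell membranes measuring antagonism of R-PIA-elicited AC inhibition. KB was obtained from the Schild equation, using the ratio of R-PIA IC50 values with and without antagonist.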

Adenosine receptor A2b = molecular target: T3, Adenosine receptor A2b (Mus musculus, UniProt Q60614); assay: (§2) Inhibition against A2B-Adenosine Receptor in mouse NIH 3T3 fibroblast cell membranes (functional antagonist activity); type: cell-based
T3 sequence (Q60614 whole entry): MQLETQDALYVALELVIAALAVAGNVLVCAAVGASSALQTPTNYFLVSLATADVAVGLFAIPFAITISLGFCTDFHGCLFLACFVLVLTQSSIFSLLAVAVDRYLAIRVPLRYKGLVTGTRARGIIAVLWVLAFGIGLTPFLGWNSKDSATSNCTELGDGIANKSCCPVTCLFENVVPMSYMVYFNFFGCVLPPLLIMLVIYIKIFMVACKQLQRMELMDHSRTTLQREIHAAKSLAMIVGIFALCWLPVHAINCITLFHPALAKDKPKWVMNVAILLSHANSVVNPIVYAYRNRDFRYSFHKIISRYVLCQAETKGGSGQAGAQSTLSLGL
Method in brief: (§3)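 Adenylate cyclase assay measuring antagonism of NECA-stimulated AC in rat PC12 membranes (A2A) or NIH 3T3 fibroblast membranes (A2B). KB was obtained from the Schild equation, using the ratio of NECA EC50 values with and without antagonist.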

Adenosine receptor A3 = molecular target: T4, Adenosine receptor A3 (Homo sapiens, UniProt P0DMS8); assay: Binding affinity against human recombinant Adenosine A3 receptor stably expressed in HEK293 cells by displacing [125I]AB-MECA radioligand; type: cell-based
T4 sequence (P0DMS8 whole entry): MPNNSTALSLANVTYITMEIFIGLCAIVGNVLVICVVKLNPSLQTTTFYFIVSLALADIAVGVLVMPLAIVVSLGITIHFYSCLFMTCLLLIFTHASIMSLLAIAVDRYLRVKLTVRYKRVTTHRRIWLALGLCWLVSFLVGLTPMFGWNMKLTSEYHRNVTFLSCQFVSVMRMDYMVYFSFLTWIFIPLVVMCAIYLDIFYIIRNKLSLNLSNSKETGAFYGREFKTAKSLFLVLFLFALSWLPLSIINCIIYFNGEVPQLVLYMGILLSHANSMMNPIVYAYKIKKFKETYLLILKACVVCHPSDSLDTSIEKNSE

Adenosine receptor A2a [4] = molecular target: T1, Adenosine receptor A2a; assay: (§4) Inhibition against A2A-Adenosine Receptor of rat PC12 cell membranes (functional antagonist activity); type: cell-based, PC-12; method in brief: as §3
[5] = molecular target: T5, Adenosine receptor A2b (Mus musculus) (UniProt Q60614); assay: as §2; type: cell-based; method in brief: as §3
T5 sequence (whole entry): T3 sequence (Q60614 whole entry)

[6] = Water solubility was determined.; type: ADME
Method in brief: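 A saturated aqueous solution was prepared and the undissolved residue filtered off. The filtrate was diluted with water and its UV absorbance read at λmax. Concentration was calculated from a previously determined calibration curve for each compound.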

[7] = molecular target: T6, Adenosine receptor A3 (Homo sapiens) (UniProt P0DMS8); assay: Percent displacement against human Adenosine A3 receptor expressed in HEK293 cells by displacing [125I]AB-MECA at 10 uM; type: cell-based
T6 sequence (whole entry): T4 sequence (P0DMS8 whole entry)

[8] = molecular target: Adenosine receptor A2a (Rattus norvegicus) (UniProt P30543); assay: Binding affinity against Adenosine A2A receptor by displacement of [3H]CGS-21680 radioligand in rat brain striatal membrane at 30 uM; type: cell membranes
Method in brief: (§5)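 Single-concentration inhibition of [3H]CGS21680 binding to rat striatal membrane A2A receptors, reported as percent displacement at the stated test concentration. Nonspecific binding was defined with 20 μM 2-chloroadenosine.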

[9] = molecular target: T7, Adenosine receptor A1 (Rattus norvegicus) (UniProt P25099); assay: Percent displacement of [3H]CHA from Adenosine A1 receptor of rat brain cortical membrane at 3 uM
T7 sequence (whole entry): T2 sequence (P25099 whole entry)
Method in brief: (§6)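 Single-concentration inhibition of [3H]CHA binding to rat cerebral cortical membrane A1 receptors, reported as percent displacement at the stated test concentration. Nonspecific binding was determined with 10 μM 2-chloroadenosine.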

[10] = Water solubility of the compound; type: ADME; conditions: read-out: S
[11] = molecular target: T7, Adenosine receptor A1 (Rattus norvegicus); assay: Percent displacement of [3H]CHA from Adenosine A1 receptor of rat brain cortical membrane at 10 uM; method in brief: as §6
[12] = molecular target: Adenosine receptor A2a (Rattus norvegicus) (UniProt P30543); assay: Percent displacement of [3H]CGS-21680 from Adenosine A2A receptor of rat brain striatal membrane at 30 uM; method in brief: as §5
[13] = molecular target: Adenosine receptor A2a (Rattus norvegicus) (UniProt P30543); assay: as §4; type: cell-based; conditions: PC-12
[14] = molecular target: T7, Adenosine receptor A1 (Rattus norvegicus); assay: as §1
[15] = molecular target: T5, Adenosine receptor A2b (Mus musculus); assay: Inhibition against A2B-Adenosine Receptor in mouse NIH 3T3 fibroblast cell membranes; type: cell-based
Method in brief: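 Functional adenylate cyclase assay in NIH 3T3 fibroblast cell membranes: test compounds antagonize NECA-induced stimulation of AC (cAMP accumulation). K_B is calculated with the Schild equation from the ratio of NECA EC50 values with and without antagonist.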

[16] = molecular target: T7, Adenosine receptor A1 (Rattus norvegicus); assay: Percent displacement of [3H]CHA from Adenosine A1 receptor of rat brain cortical membrane at 30 uM; method in brief: as §6
[17] = molecular target: T7, Adenosine receptor A1 (Rattus norvegicus); assay: Percent displacement of [3H]CHA from Adenosine A1 receptor of rat brain cortical membrane at 250 uM; method in brief: as §6
[18] = molecular target: T6, Adenosine receptor A3 (Homo sapiens); assay: Percent displacement against human recombinant Adenosine A3 receptor expressed in HEK293 cells by displacing [125I]AB-MECA at 100 uM; type: cell-based

Adenosine receptor A2a (Rattus norvegicus), sequence (P30543 whole entry): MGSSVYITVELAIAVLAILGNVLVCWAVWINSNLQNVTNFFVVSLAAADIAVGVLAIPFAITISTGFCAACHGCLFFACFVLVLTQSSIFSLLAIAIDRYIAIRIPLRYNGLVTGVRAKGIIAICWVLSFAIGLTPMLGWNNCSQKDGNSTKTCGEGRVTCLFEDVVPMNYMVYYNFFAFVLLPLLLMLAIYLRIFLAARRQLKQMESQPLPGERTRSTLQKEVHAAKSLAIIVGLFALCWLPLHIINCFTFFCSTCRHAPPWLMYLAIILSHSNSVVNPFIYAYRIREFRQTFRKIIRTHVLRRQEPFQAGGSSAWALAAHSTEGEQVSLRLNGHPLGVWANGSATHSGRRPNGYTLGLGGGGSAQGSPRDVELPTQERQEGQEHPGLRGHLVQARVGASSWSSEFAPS
T1 sequence (P30543 whole entry): as above

| SMILES | Ki (Adenosine receptor A2a [1]) [µM] | Ki (Adenosine receptor A1 [2]) [µM] | further results |
| --- | --- | --- | --- |
| Cn1c(-c2ccccc2)nc2c1C1=NCCN1C(=O)N2 | 11.9 | 1.83 | KB (Adenosine receptor A1 [3]): 500 nM; KB (Adenosine receptor A2b): 7 µM; Ki (Adenosine receptor A3): 0.047 µM; KB (Adenosine receptor A2a [4]): 17.2 µM |
| CC[C@@H]1CN2C(=O)N(C)c3ncn(C)c3C2=N1 | 28.3 | 75.5 | – |
| Cn1c(=O)c2c(ncn2C)n(C)c1=O | – | – | Kb [5]: 25 µM |
| CN1C(=O)N2CCN=C2c2c1ncn2C | 20.7 | 79.6 | solubility [6]: 1210 mM (≈ 248000 µg/mL); Displacement [7]: 40% |
| CC[C@@H]1CN2C(=O)N(C)c3[nH]c(/C=C/c4ccccc4)nc3C2=N1 | 0.89 | 0.95 | Ki (Adenosine receptor A3): 0.64 µM |
| C[C@@H]1CN2C(=O)N(C)c3ncn(C)c3C2=N1 | – | – | Displacement [8]: 12%; Displacement [9]: 14% |
| Cn1c(=O)c2nc(/C=C/c3ccccc3)[nH]c2n(C)c1=O | – | – | solubility [10]: 0.00022 mM (≈ 0.0621 µg/mL) |
| C[C@H]1CN2C(=O)N(C)c3ncn(C)c3C2=N1 | – | – | Displacement [11]: 10%; Displacement [12]: 46% |
| Cn1c(=O)c2c(nc(/C=C/c3ccccc3)n2C)n(C)c1=O | – | – | solubility [10]: 0.0028 mM (≈ 0.83 µg/mL) |
| Cn1c(=O)[nH]c2nc(-c3ccccc3)n(C)c2c1=O | – | – | Kb [13]: 5.7 µM; Kb [14]: 0.32 µM; Kb [5]: 5.2 µM |
| CC[C@@H]1CN2C(=O)N(C)c3nc(-c4ccccc4)n(C)c3C2=N1 | 36.3 | 17.5 | – |
| CN1C(=O)N2CCCCC/N=C\2c2c1ncn2C | 51 | 60.3 | – |
| Cn1c(=O)c2[nH]c(-c3ccccc3)nc2n(C)c1=O [8-PHENYL THEOPHYLLINE] | 0.83 | – | – |
| CC[C@@H]1CN2C(=O)N(C)c3nc(/C=C/c4ccccc4)n(C)c3C2=N1 | 0.547 | 21.7 | Ki (Adenosine receptor A3): 1.7 µM |
| CC[C@@H]1CN2C(=O)N(C)c3nc(-c4ccccc4)[nH]c3C2=N1 | 2.1 | 0.44 | Kb [13]: 2.5 µM; Kb [14]: 0.43 µM; Kb [5]: 2.1 µM |
| CC[C@H]1CN2C(=O)N(C)c3nc(/C=C/c4ccccc4)n(C)c3C2=N1 | 0.424 | 14.9 | Kb [13]: 1 µM; Kb [14]: 33 µM; Ki (Adenosine receptor A3): 30.6 µM; Kb [5]: 3.7 µM |
| CN1C(=O)N2CCCN=C2c2c1ncn2C | 28.5 | 43.2 | – |
| CN1C(=O)N2CCN=C2c2c1nc(-c1ccccc1)n2C | 20.3 | 9.7 | Ki (Adenosine receptor A3): 3.33 µM; solubility [10]: 1.45 mM (≈ 408 µg/mL) |

| SMILES | Ki (Adenosine receptor A2a [1]) [µM] | Ki (Adenosine receptor A1 [2]) [µM] | further results |
| --- | --- | --- | --- |
| CN1C(=O)N2CCCN=C2c2c1nc(Cl)n2C | 11.9 | 10.5 | – |
| CC[C@H]1CN2C(=O)N(C)c3[nH]c(-c4ccccc4)nc3C2=N1 | 3.33 | 0.115 | Kb [13]: 4.3 µM; Kb [14]: 0.063 µM; Kb [5]: 7.6 µM |
| CCC1CN2C(=O)N(C)c3nc(-c4ccccc4)n(C)c3C2=N1 (configuration not stated) | 19.2 | 6.1 | Displacement [7]: 17% |
| Cn1c(=O)c2c(nc(-c3ccccc3)n2C)n(C)c1=O | – | – | solubility [10]: 0.487 mM (≈ 132 µg/mL) |
| CCC1CN2C(=O)N(C)c3[nH]c(-c4ccccc4)nc3C2=N1 (configuration not stated) | 3.1 | 0.265 | – |
| Cn1cnc2c1C1=NCCN1C(=O)N2 | 40.9 | 65.5 | – |
| Cn1c(=O)c2[nH]cnc2n(C)c1=O.O [THEOPHYLLINE] | – | – | Kb [15]: 16 µM; solubility [10]: 44.4 mM |
| Cn1cnc2c1C1=NCCN1C(=O)N2Cc1ccccc1 | 16.1 | – | Displacement [16]: 24% |
| C[C@H]1CN=C2c3c(ncn3C)N(C)C(=O)N21 | 12 | 70 | – |
| CC[C@H]1CN2C(=O)N(C)c3nc(-c4ccccc4)n(C)c3C2=N1 | 16.2 | 4.7 | – |
| CCCn1c(=O)[nH]c(=O)c2nc[nH]c21 | – | – | Kb [15]: 18 µM |
| CCC1CN2C(=O)N(C)c3ncn(C)c3C2=N1 (configuration not stated) | 16.2 | – | Displacement [17]: 46%; Displacement [18]: 28% |
| CC[C@H]1CN2C(=O)N(C)c3[nH]c(/C=C/c4ccccc4)nc3C2=N1 | 0.67 | 0.73 | – |
| C[C@@H]1CN=C2c3c(ncn3C)N(C)C(=O)N21 | 50.4 | 23 | – |
| CC1CN=C2c3c(ncn3C)N(C)C(=O)N21 (configuration not stated) | 64.6 | 59 | – |
| CC[C@H]1CN2C(=O)N(C)c3ncn(C)c3C2=N1 | 10.9 | – | Displacement [17]: 50% |
| CN1C(=O)N2CCCCN=C2c2c1ncn2C | 18.5 | 19.8 | – |

From ChEMBL document CHEMBL1135439, “Imidazo[2,1-i]purin-5-ones and related tricyclic water-soluble purine derivatives: potent A(2A)- and A(3)-adenosine receptor antagonists” (J Med Chem, 2002)
